From PubChem BioAssay AID504823 (Southern Research Specialized Biocontainment Screening …, 2011)

The compounds below were run on HEp-2 RSV Long CPE inhibition, luminescence viability (assay: inhibition of RSV cytopathic effect in HEp-2, dose response, cell-based, RSV Long, synthesized compounds, set 9 (AID 504823)).
Outline: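 System: RSV Long-infected HEp-2 cells; Reagent: RSV Long, MOI 0.45; Incubation: virus and compound exposure of 6 days at 37 °C; Detection: luminescence measure of cell viability reflecting viral cytopathic effect; Measure: % CPE inhibition scaled to cell-only and virus-only wells, IC50 by 4-parameter fit; Replication: triplicate.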

`COCCCNC(=O)c1ccc(Cn2c(=O)c3ccccc3n(Cc3ccc([N+](=O)[O-])cc3)c2=O)cc1` and `COCCCNC(=O)c1ccc(Cn2c(=O)c3ccccc3n(Cc3ccc(Br)cc3)c2=O)cc1` cannot be ordered by IC50: < 1200 nM for the first, < 1200 nM for the second.

`Cc1ccc(C)c(NC(=O)[C@@H]2CCCN2S(=O)(=O)c2cccc3cccnc23)c1` and `COc1ccccc1CNC(=O)C1CCN(S(=O)(=O)c2cccc3nonc23)CC1` are within 1.5-fold of each other in IC50: 3200 nM for the first, 2900 nM for the second.

`COCCCNC(=O)c1ccc(Cn2c(=O)c3ccccc3n(Cc3ccc(C)c(C(F)(F)F)c3)c2=O)cc1` and `COCCCNC(=O)c1ccc(Cn2c(=O)c3ccccc3n(Cc3ccc(C(F)(F)F)cc3)c2=O)cc1` cannot be ordered by IC50: < 1200 nM for the first, < 1200 nM for the second.

First: COCCCNC(=O)c1ccc(Cn2c(=O)c3ccccc3n(Cc3ccc(Cl)cc3)c2=O)cc1
Second: COCCCNC(=O)c1ccc(Cn2c(=O)c3ccccc3n(Cc3ccc(OC)cc3)c2=O)cc1
The IC50 of the first is lower: < 1200 nM for the first, 2400 nM for the second.

`COCCCNC(=O)c1ccc(Cn2c(=O)c3ccccc3n(Cc3ccc4nonc4c3)c2=O)cc1` gave an IC50 of 5600 nM.
